We go through 5 compounds from ChEMBL document CHEMBL1144401, “Combination of molecular modeling, site-directed mutagenesis, and SAR studies to delineate the binding site of pyridopyrimidine antagonists on the human CCK1 receptor” (J Med Chem, 2005).

By IC50 is commonly meant the concentration that gives 50% inhibition.

In test [1] the target is T1, Gastrin/cholecystokinin type B receptor (Rattus norvegicus, UniProt P30553).
T1 sequence (P30553 whole entry): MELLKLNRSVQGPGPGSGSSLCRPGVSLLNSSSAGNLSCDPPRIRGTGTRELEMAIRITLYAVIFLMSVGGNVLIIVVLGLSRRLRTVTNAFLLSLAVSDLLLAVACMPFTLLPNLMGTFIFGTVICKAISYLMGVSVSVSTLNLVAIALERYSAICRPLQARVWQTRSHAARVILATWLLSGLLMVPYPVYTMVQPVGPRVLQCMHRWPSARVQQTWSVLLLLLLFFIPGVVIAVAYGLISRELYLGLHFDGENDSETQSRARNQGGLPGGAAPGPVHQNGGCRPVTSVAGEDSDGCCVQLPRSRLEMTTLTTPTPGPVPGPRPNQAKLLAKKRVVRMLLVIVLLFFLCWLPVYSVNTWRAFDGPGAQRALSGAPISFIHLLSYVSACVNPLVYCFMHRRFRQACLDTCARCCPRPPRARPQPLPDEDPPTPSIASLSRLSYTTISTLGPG
Nature of the test: Inhibition of 71 pM [125I]BH-(Thr,Nle)CCK-9 binding to rat cholecystokinin 2 receptor.

In test [2] the test system is Cholecystokinin receptor type A (Homo sapiens), P32238 [UNDEFINED MUTATION].
Test [3] has the same test system. The source holds these as a separate data set.
Test [4] has as its target Cholecystokinin receptor type A (Homo sapiens, UniProt P32238, M195L). Nature of the test: Inhibition of CCK-Induced inositol phosphate in Cos-7 cells expressing mutant CCK1R (M195L). In kind it is functional, cell-based. The gist of the method:
(§1)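 Mutant human CCK1R cDNAs were made by site-directed mutagenesis in pRFENeo and sequence-verified. COS-7 cells were transfected by DEAE-dextran. Cells were [3H]inositol-labelled overnight, then LiCl-preincubated and incubated 60 min at 37 °C in pH 7.45 PI buffer with CCK and varying antagonist. Dowex-separated inositol phosphates were counted. IC50 given as mean ± SEM; Fmut = IC50(mutant)/IC50(wild type).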

Test [5] relates to Cholecystokinin receptor type A (Homo sapiens), P32238 [UNDEFINED MUTATION]. This is another data set of the same source.
Test [6] has as its target T2, Gastrin/cholecystokinin type B receptor (Homo sapiens, UniProt P32239).
T2 sequence (P32239 whole entry): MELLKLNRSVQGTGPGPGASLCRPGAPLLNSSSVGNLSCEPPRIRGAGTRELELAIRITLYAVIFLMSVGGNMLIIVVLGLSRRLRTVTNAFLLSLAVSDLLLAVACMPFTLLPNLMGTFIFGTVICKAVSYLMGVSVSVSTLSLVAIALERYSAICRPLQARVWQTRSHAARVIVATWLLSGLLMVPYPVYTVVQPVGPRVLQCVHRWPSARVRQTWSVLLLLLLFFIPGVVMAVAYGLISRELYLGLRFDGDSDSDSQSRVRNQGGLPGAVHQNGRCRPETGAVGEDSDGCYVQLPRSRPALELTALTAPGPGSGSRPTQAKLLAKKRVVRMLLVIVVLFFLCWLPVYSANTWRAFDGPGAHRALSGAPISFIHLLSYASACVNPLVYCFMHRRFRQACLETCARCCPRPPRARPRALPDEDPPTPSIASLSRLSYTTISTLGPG
Description: Inhibition of CCK binding to Cos-7 cells expressing human cholecystokinin 2 receptor. In kind it is cell-based. The essentials:
(§2)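 COS-7 cells were grown in DMEM with 5% FCS and transiently transfected by DEAE-dextran with 2 µg/plate of human CCK1R or CCK2R cDNA (from pancreas or gallbladder). About 24 h after replating, cells were incubated 60 min at 37 °C in DMEM with 0.1% BSA and 71 pM [125I]BH-(Thr,Nle)CCK-9 plus competitor. Nonspecific binding used 1 µM. IC50 given as mean ± SEM, 3–6 experiments.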

Test [7] concerns Cholecystokinin receptor type A (Homo sapiens), P32238 [UNDEFINED MUTATION]. The source holds these as a separate data set.
Test [8] concerns the target Cholecystokinin receptor type A (Homo sapiens, UniProt P32238, F107A). Description: Inhibition of CCK-induced inositol phosphate in Cos-7 cells expressing mutant CCK1R (F107A). In kind it is functional, cell-based. The essentials:
as §1

In test [9] the test system is Cholecystokinin receptor type A (Homo sapiens), P32238 [UNDEFINED MUTATION]. This is another data set of the same source.
For test [10], the target named is Cholecystokinin receptor type A (Homo sapiens, UniProt P32238, R197M). Nature of the test: Inhibition of CCK-Induced inositol phosphate in Cos-7 cells expressing mutant CCK1R (R197M). In kind it is functional, cell-based. The essentials:
as §1

The target in test [11] is Cholecystokinin receptor type A (Homo sapiens, UniProt P32238, S348A). Nature of the test: Inhibition of CCK-Induced inositol phosphate in Cos-7 cells expressing mutant CCK1R (S348A). In kind it is functional, cell-based. The gist of the method: as §1
Sequence of Cholecystokinin receptor type A (Homo sapiens, UniProt P32238, S348A) (P32238 whole entry S348A): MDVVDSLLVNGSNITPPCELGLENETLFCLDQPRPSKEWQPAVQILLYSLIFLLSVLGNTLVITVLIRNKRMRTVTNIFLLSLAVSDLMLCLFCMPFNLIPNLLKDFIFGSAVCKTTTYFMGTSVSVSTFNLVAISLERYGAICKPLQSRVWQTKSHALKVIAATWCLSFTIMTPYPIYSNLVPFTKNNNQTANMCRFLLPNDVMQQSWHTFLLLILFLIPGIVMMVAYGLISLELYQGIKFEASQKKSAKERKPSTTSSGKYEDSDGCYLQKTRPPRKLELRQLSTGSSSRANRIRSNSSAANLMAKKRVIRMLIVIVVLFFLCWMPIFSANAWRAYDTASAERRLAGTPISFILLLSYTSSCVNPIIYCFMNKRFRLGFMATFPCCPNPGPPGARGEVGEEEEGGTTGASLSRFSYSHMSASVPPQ
Test [12] addresses Cholecystokinin receptor type A (Homo sapiens, UniProt P32238, R336M). Nature of the test: Inhibition of CCK-Induced inositol phosphate in Cos-7 cells expressing mutant CCK1R (R336M). In kind it is functional, cell-based. The essentials:
as §1

The test system of test [13] is Cholecystokinin receptor type A (Homo sapiens), P32238 [UNDEFINED MUTATION]. The source holds these as a separate data set.
The target in test [14] is Cholecystokinin receptor type A (Homo sapiens, UniProt P32238, I352A). Nature of the test: Inhibition of CCK-Induced inositol phosphate in Cos-7 cells expressing mutant CCK1R (I352A). In kind it is functional, cell-based. The essentials: as §1
Sequence of Cholecystokinin receptor type A (Homo sapiens, UniProt P32238, I352A) (P32238 whole entry I352A): as the sequence (P32238 whole entry S348A) above, with A348S, I352A counted along it
Test [15] relates to Cholecystokinin receptor type A (Homo sapiens), P32238 [UNDEFINED MUTATION]. This is another data set of the same source.
Test [16] has as its target T3, Cholecystokinin receptor type A (Homo sapiens, UniProt P32238).
T3 sequence (P32238 whole entry): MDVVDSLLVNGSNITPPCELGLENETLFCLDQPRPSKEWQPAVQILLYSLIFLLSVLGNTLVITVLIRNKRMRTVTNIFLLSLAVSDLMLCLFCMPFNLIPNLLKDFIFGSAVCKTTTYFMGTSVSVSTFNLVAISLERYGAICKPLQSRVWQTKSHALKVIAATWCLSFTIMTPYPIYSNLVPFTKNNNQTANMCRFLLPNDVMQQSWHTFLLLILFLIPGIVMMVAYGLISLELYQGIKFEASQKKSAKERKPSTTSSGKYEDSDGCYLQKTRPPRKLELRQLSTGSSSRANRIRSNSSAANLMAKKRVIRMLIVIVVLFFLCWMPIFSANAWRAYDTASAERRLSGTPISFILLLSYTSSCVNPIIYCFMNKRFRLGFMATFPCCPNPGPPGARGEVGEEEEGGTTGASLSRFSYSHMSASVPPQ
Nature of the test: Inhibition of CCK-Induced inositol phosphate production in Cos-7 cells expressing human CCK1R. In kind it is functional, cell-based.

The target in test [17] is Cholecystokinin receptor type A (Homo sapiens, UniProt P32238, S342A). Nature of the test: Inhibition of CCK-Induced inositol phosphate in Cos-7 cells expressing mutant CCK1R (S342A). In kind it is functional, cell-based. The gist of the method:
as §1

Test [18] has as its system Cholecystokinin receptor type A (Homo sapiens), P32238 [UNDEFINED MUTATION]. The source holds these as a separate data set.
Test [19] concerns the target Cholecystokinin receptor type A (Homo sapiens, UniProt P32238, I329F). Description: Inhibition of CCK-Induced inositol phosphate in Cos-7 cells expressing mutant CCK1R (I329F). In kind it is functional, cell-based. The essentials: as §1
The test system of test [20] is Cholecystokinin receptor type A (Homo sapiens), P32238 [UNDEFINED MUTATION]. This is another data set of the same source.
Test [21] has as its target Cholecystokinin receptor type A (Homo sapiens, UniProt P32238, I329A). Nature of the test: Inhibition of CCK-induced inositol phosphate in Cos-7 cells expressing mutant CCK1R (I329A). In kind it is functional, cell-based. The gist of the method:
as §1

Test [22] concerns Cholecystokinin receptor type A (Homo sapiens), P32238 [UNDEFINED MUTATION]. The source holds these as a separate data set.
Test [23] has as its target Cholecystokinin receptor type A (Homo sapiens, UniProt P32238, T117A). Nature of the test: Inhibition of CCK-Induced inositol phosphate in Cos-7 cells expressing mutant CCK1R (T117A). In kind it is functional, cell-based. The gist of the method: as §1
Test [24] concerns the target T3, Cholecystokinin receptor type A. Description: Inhibition of CCK binding to Cos-7 cells expressing human cholecystokinin 1 receptor. In kind it is cell-based. The essentials: as §2
Test [25] deals with T4, Cholecystokinin receptor type A (Rattus norvegicus, UniProt P30551).
T4 sequence (P30551 whole entry): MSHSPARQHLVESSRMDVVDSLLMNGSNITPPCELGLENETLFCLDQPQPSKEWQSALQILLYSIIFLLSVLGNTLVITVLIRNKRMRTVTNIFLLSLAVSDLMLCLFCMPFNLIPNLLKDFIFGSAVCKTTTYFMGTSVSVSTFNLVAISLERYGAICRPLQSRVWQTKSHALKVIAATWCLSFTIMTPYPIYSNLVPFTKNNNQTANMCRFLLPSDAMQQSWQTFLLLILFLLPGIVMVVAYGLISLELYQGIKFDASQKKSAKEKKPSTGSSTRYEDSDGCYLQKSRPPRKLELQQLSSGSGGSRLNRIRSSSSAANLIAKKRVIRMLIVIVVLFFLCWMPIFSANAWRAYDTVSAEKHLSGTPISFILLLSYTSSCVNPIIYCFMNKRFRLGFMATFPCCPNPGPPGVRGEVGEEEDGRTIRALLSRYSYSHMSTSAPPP
Nature of the test: Inhibition of 71 pM [125I]BH-(Thr,Nle)CCK-9 binding to rat cholecystokinin 1 receptor.

Sequence of Cholecystokinin receptor type A (Homo sapiens, UniProt P32238, S342A) (P32238 whole entry S342A): as the sequence (P32238 whole entry S348A) above, with S342A, A348S counted along it
Sequence of Cholecystokinin receptor type A (Homo sapiens, UniProt P32238, I329A) (P32238 whole entry I329A): as the sequence (P32238 whole entry S348A) above, with I329A, A348S counted along it
Sequence of Cholecystokinin receptor type A (Homo sapiens, UniProt P32238, F107A) (P32238 whole entry F107A): as the sequence (P32238 whole entry S348A) above, with F107A, A348S counted along it
Sequence of Cholecystokinin receptor type A (Homo sapiens, UniProt P32238, R336M) (P32238 whole entry R336M): as the sequence (P32238 whole entry S348A) above, with R336M, A348S counted along it
Sequence of Cholecystokinin receptor type A (Homo sapiens, UniProt P32238, I329F) (P32238 whole entry I329F): as the sequence (P32238 whole entry S348A) above, with I329F, A348S counted along it
Sequence of Cholecystokinin receptor type A (Homo sapiens, UniProt P32238, M195L) (P32238 whole entry M195L): as the sequence (P32238 whole entry S348A) above, with M195L, A348S counted along it
Sequence of Cholecystokinin receptor type A (Homo sapiens, UniProt P32238, R197M) (P32238 whole entry R197M): as the sequence (P32238 whole entry S348A) above, with R197M, A348S counted along it
Sequence of Cholecystokinin receptor type A (Homo sapiens, UniProt P32238, T117A) (P32238 whole entry T117A): as the sequence (P32238 whole entry S348A) above, with T117A, A348S counted along it

Take `CC(C)(C)OC(=O)N[C@@H](Cc1c[nH]c2ccccc12)C(=O)N[C@@H]1CCCN2C(=O)N(Cc3ccccc3)C(=O)C[C@@H]12` [IQM-95333]: the IC50 in [1] was greater than 10 µM.
In the case of `CC(C)(C)OC(=O)N[C@@H](Cc1c[nH]c2ccccc12)C(=O)N[C@@H]1CCCN2C(S)N(Cc3ccccc3)C(=O)C[C@@H]12` (some centres undefined), the Fmut was 24.9 in test [2]; 0.2 in [3]; 0.8 in test [5]; 61.6 in [7]; 0.3 in test [9]; 0.4 in [13]. In addition, the Fmut worked out at 6.6 in [15], 4.6 in test [18], 1.6 in [20] and 138 in [22]. For the same compound, the IC50 is 0.0058 µM in test [4]; greater than 10 µM in test [6]; 0.0315 µM in test [8]; 0.0118 µM in [10]; 0.0057 µM in test [11]; 2.06 µM in test [12]. Also, the IC50 was determined as 0.831 µM in [14]; 0.0073 µM in test [16]; 0.0275 µM in test [17]; 0.183 µM in [19]; 0.129 µM in test [21]; 0.0284 µM in test [23]. In test [24], the IC50 was found to be 0.0038 µM.
Take `CC(C)(C)OC(=O)N[C@@H](Cc1c[nH]c2ccccc12)C(=O)N[C@@H]1CCCN2C(=O)N(c3cccc4ccccc34)C(=O)C[C@@H]12`: the IC50 in test [25] is 0.00059 µM; in test [4] it was 0.0052 µM; in [6] it was greater than 10 µM; in test [8], 0.0268 µM; in test [10] it was 0.0089 µM; in test [11], 0.0036 µM. Further, the IC50 worked out at 0.582 µM in test [12]; 0.227 µM in [14]; 0.0088 µM in test [16]; 0.0079 µM in test [17]; 0.801 µM in test [19]; 0.0093 µM in test [21]. The IC50 was 0.0249 µM in test [23] and 0.0021 µM in test [24]. Further, the Fmut in test [2] came out at 90.8; in test [3], 0.5; in test [5], 0.7; in test [7], 21.2; in [9] it was 0.2; in test [13] it was 0.9. Also, the Fmut was determined as 1 in [15], 3 in test [18], 2 in test [20] and 40.1 in test [22].
Consider `CC(C)(C)OC(=O)N[C@@H](Cc1c[nH]c2ccccc12)C(=O)N[C@@H]1CCCN2C(=O)N(c3ccccc3)C(=O)C[C@@H]12`, for which the Fmut in [2] worked out at 14.3; in test [3], 1.2; in test [5], 0.8; in test [7], 65.5; in test [9] it was 0.4; in test [13], 0.7. Further, the Fmut is 30.8 in test [15], 0.7 in test [18], 1.9 in test [20] and 125 in test [22]. Further, the IC50 in test [4] was 0.0352 µM; in test [6], greater than 10 µM; in test [8], 0.0233 µM; in test [10] it was 0.023 µM; in test [11], 0.0366 µM; in [12], 4.86 µM. For the same compound, the IC50 in test [14] is 2.29 µM; in [16] it was 0.0358 µM; in test [17], 0.0332 µM; in [19] it was 0.514 µM; in test [21], 1.11 µM; in test [23], 0.0716 µM. In test [24], this compound had an IC50 of 0.0052 µM.
On to `CC(C)(C)OC(=O)N[C@@H](Cc1c[nH]c2ccccc12)C(=O)N[C@H]1CCCN2C(=O)N(Cc3ccccc3)C(=O)C[C@@H]12`, for which the IC50 is 6.02 µM in test [6], 20.9 µM in test [16] and 6.85 µM in [24].
